In ChEMBL document CHEMBL2046302, “Fused tricyclic indoles as S1P₁ agonists with robust efficacy in animal models of autoimmune disease” (Bioorg Med Chem Lett, 2012):
Activity calls are given as the source filed them. The calls are words filed in the database; no cut-off is given here.

How the values were obtained:
[1] = target: T1, Sphingosine 1-phosphate receptor 1 (Homo sapiens, UniProt P21453); test: Agonist activity against human S1P1 assessed as accumulation of cAMP by HTRF assay; assay type: functional
Outline: (§1)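 Agonist EC50 was read from a cAMP HTRF assay run on human, rat and mouse S1P1. Response was scaled against S1P, and values are the mean of three or more replicates.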

[2] = target: Sphingosine 1-phosphate receptor 2 (Homo sapiens, UniProt O95136); test: Agonist activity against human S1P2 by beta arrestin recruitment assay; assay type: functional
Outline: (§2)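 Agonist EC50 at human S1P1 through S1P5 was measured by β-arrestin recruitment. Values are the mean of three or more replicates.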

[3] = target: Sphingosine 1-phosphate receptor 1 (Rattus norvegicus, UniProt P48303); test: Agonist activity against rat S1P1 assessed as accumulation of cAMP by HTRF assay; assay type: functional; outline: as §1
[4] = target: Sphingosine 1-phosphate receptor 1 (Mus musculus, UniProt O08530); test: Agonist activity against mouse S1P1 assessed as accumulation of cAMP by HTRF assay; assay type: functional; outline: as §1
[5] = target: T1, Sphingosine 1-phosphate receptor 1; test: Agonist activity against human S1P1 by beta arrestin recruitment assay; assay type: functional; outline: as §2
[6] = target: Sphingosine 1-phosphate receptor 3 (Homo sapiens, UniProt Q99500); test: Agonist activity against human S1P3 by beta arrestin recruitment assay; assay type: functional; outline: as §2
[7] = target: T2, Sphingosine 1-phosphate receptor 4 (Homo sapiens, UniProt O95977); test: Agonist activity against human S1P4 by beta arrestin recruitment assay; assay type: functional; outline: as §2
T2 sequence (O95977 whole entry): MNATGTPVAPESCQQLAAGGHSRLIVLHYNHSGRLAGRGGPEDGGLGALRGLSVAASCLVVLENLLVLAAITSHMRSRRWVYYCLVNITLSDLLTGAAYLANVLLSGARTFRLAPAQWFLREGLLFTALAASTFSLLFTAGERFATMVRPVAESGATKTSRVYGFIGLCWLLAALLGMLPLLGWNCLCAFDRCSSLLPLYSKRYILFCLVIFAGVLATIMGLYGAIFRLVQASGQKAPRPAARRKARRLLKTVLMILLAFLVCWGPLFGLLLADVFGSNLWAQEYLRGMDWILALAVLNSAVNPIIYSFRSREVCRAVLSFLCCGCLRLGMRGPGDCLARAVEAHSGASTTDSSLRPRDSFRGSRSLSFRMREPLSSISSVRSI

[8] = target: Sphingosine 1-phosphate receptor 5 (Homo sapiens, UniProt Q9H228); test: Agonist activity against human S1P5 by beta arrestin recruitment assay; assay type: functional; outline: as §2
[9] = Half life in rat liver microsome; assay type: ADME; conditions: liver microsomes
[10] = Half life in human liver microsome; assay type: ADME; conditions: liver microsomes
[11] = Clearance in Sprague-Dawley rat at 2 mg/kg, iv and 3 mg/kg, po; assay type: ADME, organism-based; conditions: in vivo
Outline: (§3)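 Male Sprague–Dawley rats received 2.0 mg/kg IV in 100% PEG400 and 3.0 mg/kg PO in 0.5% methyl cellulose. Clearance, Vss, terminal half-life, Cmax, AUClast and oral bioavailability were derived from plasma levels.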

[12] = Cmax in Sprague-Dawley rat in Sprague-Dawley rat at 2 mg/kg, iv and 3 mg/kg, po; assay type: ADME, organism-based; conditions: in vivo; outline: as §3
[13] = Volume of distribution at steady state in Sprague-Dawley rat at 2 mg/kg, iv and 3 mg/kg, po; assay type: ADME, organism-based; conditions: in vivo, read-out: Vdss; outline: as §3
[14] = Terminal half life in Sprague-Dawley rat at 2 mg/kg, iv and 3 mg/kg, po; assay type: ADME, organism-based; conditions: in vivo, read-out: beta t1/2 (converted); outline: as §3
[15] = AUClast in Sprague-Dawley rat in Sprague-Dawley rat at 2 mg/kg, iv and 3 mg/kg, po; assay type: ADME, organism-based; conditions: plasma; outline: as §3
[16] = Oral bioavailability in Sprague-Dawley rat at 3 mg/kg; assay type: ADME, organism-based; conditions: in vivo; outline: as §3
Cytochrome P450 3A4 = Cytochrome P450 3A4 (Homo sapiens, UniProt P08684); test: Inhibition of CYP3A4; assay type: ADME
Cytochrome P450 2D6 = Cytochrome P450 2D6 (Homo sapiens, UniProt P10635); test: Inhibition of CYP2D6; assay type: ADME
Cytochrome P450 2C9 = Cytochrome P450 2C9 (Homo sapiens, UniProt P11712); test: Inhibition of CYP2C9; assay type: ADME
Cytochrome P450 2C19 = Cytochrome P450 2C19 (Homo sapiens, UniProt P33261); test: Inhibition of CYP2C19; assay type: ADME
Cytochrome P450 1A2 = target: T3, Cytochrome P450 1A2 (Homo sapiens, UniProt P05177); test: Inhibition of CYP1A2; assay type: ADME
T3 sequence (P05177 whole entry): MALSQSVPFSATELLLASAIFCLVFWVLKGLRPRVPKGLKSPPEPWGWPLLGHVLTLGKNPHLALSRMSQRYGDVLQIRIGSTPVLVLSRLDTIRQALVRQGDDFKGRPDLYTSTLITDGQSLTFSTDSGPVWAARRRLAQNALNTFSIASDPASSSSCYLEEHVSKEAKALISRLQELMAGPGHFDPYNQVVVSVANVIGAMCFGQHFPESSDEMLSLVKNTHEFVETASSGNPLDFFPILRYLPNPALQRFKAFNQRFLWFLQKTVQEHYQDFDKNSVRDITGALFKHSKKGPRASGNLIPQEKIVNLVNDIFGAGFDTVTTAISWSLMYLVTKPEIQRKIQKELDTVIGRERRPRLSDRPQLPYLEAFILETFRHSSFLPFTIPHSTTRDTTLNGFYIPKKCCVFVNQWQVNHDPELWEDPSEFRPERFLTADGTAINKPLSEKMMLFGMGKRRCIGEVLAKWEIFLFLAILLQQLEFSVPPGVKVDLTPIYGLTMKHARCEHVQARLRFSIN

[17] = target: T4, Voltage-gated inwardly rectifying potassium channel KCNH2 (Homo sapiens, UniProt Q12809); test: Inhibition of human ERG by astemizole assay
[18] = target: T4, Voltage-gated inwardly rectifying potassium channel KCNH2; test: Inhibition of human ERG by patch clamp assay
Salmonella typhimurium [19] = test: Mutagenic activity against Salmonella typhimurium assessed as frame shift mutation by ames test; assay type: toxicity, organism-based; conditions: salmonella enterica subsp. enterica serovar typhimurium
Outline: (§4)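 Ames bacterial reverse mutation test on five strains, scored for frame-shift and base-pair substitution mutations.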

Salmonella typhimurium [20] = test: Mutagenic activity against Salmonella typhimurium assessed as base pair mutation by ames test; assay type: toxicity, organism-based; conditions: salmonella enterica subsp. enterica serovar typhimurium; outline: as §4
Rattus norvegicus [21] = test: Toxicity in telemeterized Charles-River Sprague-Dawley rat assessed as reduction in heart rate at 3 mg/kg, po measured over 20 hrs; assay type: organism-based; parameters: dose 3 mg/kg, route oral; conditions: in vivo
Outline: (§5)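 Telemeterized Charles River Sprague–Dawley rats received 3 or 30 mg/kg orally as a suspension in 0.5% methyl cellulose, with vehicle-treated and positive-control groups. Heart rate was recorded hourly over 20 h.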

Rattus norvegicus [22] = test: Toxicity in telemeterized Charles-River Sprague-Dawley rat assessed as reduction in heart rate at 30 mg/kg, po measured over 20 hrs; assay type: organism-based; parameters: dose 30 mg/kg, route oral; conditions: in vivo; outline: as §5
Mus musculus [23] = test: Immunosuppressant activity in BALB/c mouse assessed as reduction in circulating lymphocyte at 6 mg/kg, po measured after 5 hrs; assay type: functional, organism-based; parameters: dose 6 mg/kg
Outline: (§6)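 BALB/c mice were dosed orally as a suspension in 0.5% methyl cellulose, at 6 mg/kg or 1.0 mg/kg. Circulating lymphocytes were followed over time, with readings at 5 h and 24 h.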

Mus musculus [24] = test: Immunosuppressant activity in BALB/c mouse assessed as reduction in circulating lymphocyte at 6 mg/kg, po measured up to 24 hrs; assay type: functional, organism-based; parameters: dose 6 mg/kg; outline: as §6
Mus musculus [25] = test: Immunosuppressant activity in BALB/c mouse assessed as reduction in circulating lymphocyte at 1 mg/kg, po measured at 5 hrs; assay type: functional, organism-based; parameters: dose 1 mg/kg; outline: as §6
Mus musculus [26] = test: Immunosuppressant activity in BALB/c mouse assessed as reduction in circulating lymphocyte at 1 mg/kg, po measured at 24 hrs; assay type: functional, organism-based; parameters: dose 1 mg/kg; outline: as §6
Mus musculus [27] = test: Immunosuppressant activity in autoimmune encephalomyelitis C57B1/6 mouse model assessed as reduction in disease score at 10 mg/kg, po qd administered on day 3 post challenge; assay type: functional, organism-based; parameters: dose 10 mg/kg
Outline: (§7)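 Oral dosing once daily in 0.5% methylcellulose began on day 3. Signs of disease were monitored daily and graded on a 1–5 scale, from limp tail or hind-limb weakness (1) to death (5).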

Mus musculus [28] = test: Reduction T-cell mediated beta-cell destruction in cyclophosphamide-induced non-obese type 1 diabetes mouse model assessed as normalization of blood glucose at 1 mg/kg, po qd for 25 days; assay type: functional, organism-based; parameters: dose 1 mg/kg
Outline: (§8)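 NOD mice were given cyclophosphamide i.p. on days 0 and 14 to accelerate diabetes onset. Oral dosing once daily in 0.5% methyl cellulose ran from day 0 to day 25. Animals with non-fasting blood glucose >250 mg/dL were scored diabetic.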

Mus musculus [29] = test: Reduction T-cell mediated beta-cell destruction in cyclophosphamide-induced non-obese type 1 diabetes mouse model assessed as normalization of blood glucose at 3 to 10 mg/kg, po qd for 25 days; assay type: functional, organism-based; outline: as §8
Rattus norvegicus [30] = test: Immunosuppressant activity in collagen-induced Lewis rat arthritis model assessed as reduction in joint inflammation at 1 to 10 mg/kg, po qd; assay type: functional, organism-based
Mus musculus [31] = test: Immunosuppressant activity in autoimmune encephalomyelitis C57B1/6 mouse model assessed as reduction in disease score at 1 mg/kg, po qd administered on day 3 post challenge; assay type: functional, organism-based; parameters: dose 1 mg/kg; outline: as §7
Rattus norvegicus [32] = test: Immunosuppressant activity in collagen-induced Lewis rat arthritis model assessed as reduction in joint inflammation at 1 mg/kg, po qd; assay type: functional, organism-based; parameters: dose 1 mg/kg

T1 sequence (P21453 whole entry): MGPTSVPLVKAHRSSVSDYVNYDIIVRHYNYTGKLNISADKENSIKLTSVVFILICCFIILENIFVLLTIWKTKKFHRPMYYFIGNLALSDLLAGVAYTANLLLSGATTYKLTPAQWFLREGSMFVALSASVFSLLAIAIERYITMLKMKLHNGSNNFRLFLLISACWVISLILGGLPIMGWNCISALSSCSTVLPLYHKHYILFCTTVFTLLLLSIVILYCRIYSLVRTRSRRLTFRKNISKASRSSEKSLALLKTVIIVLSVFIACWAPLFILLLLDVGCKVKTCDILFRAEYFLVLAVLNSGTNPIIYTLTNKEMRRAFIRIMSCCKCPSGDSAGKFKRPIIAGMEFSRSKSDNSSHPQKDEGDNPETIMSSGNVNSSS
Chain of Sphingosine 1-phosphate receptor 1 (Mus musculus, UniProt O08530) (O08530 whole entry): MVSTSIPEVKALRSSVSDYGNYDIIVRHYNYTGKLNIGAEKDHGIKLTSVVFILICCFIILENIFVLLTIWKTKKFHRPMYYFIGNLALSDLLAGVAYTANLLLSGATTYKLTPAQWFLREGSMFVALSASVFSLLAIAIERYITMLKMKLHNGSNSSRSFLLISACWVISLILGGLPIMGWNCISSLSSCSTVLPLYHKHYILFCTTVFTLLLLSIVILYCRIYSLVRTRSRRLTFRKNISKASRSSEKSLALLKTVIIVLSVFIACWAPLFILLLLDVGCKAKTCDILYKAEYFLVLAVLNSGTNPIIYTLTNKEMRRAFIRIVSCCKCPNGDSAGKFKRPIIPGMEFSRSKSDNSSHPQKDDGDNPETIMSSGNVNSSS
Chain of Sphingosine 1-phosphate receptor 5 (Q9H228 whole entry): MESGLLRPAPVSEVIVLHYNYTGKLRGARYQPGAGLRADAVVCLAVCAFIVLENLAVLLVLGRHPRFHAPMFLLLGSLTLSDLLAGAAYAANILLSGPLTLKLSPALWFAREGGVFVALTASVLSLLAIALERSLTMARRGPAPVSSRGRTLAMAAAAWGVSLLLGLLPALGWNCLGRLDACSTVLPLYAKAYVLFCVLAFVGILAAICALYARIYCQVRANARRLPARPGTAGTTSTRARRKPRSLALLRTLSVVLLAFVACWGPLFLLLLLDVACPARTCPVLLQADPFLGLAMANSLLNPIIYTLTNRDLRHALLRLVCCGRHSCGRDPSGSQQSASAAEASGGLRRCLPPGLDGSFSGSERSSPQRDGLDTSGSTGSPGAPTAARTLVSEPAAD
Chain of Sphingosine 1-phosphate receptor 1 (Rattus norvegicus, UniProt P48303) (P48303 whole entry): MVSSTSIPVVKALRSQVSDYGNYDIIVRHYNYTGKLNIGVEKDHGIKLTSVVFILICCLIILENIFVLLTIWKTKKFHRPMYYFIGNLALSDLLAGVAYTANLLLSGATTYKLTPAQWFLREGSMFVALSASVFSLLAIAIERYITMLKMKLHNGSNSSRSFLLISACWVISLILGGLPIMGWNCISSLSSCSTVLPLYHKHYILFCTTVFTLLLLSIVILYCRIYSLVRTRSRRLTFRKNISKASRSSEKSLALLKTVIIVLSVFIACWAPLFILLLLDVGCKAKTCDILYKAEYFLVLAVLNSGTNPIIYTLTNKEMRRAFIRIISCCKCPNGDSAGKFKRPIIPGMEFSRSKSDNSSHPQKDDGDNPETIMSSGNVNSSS
Chain of Sphingosine 1-phosphate receptor 3 (Q99500 whole entry): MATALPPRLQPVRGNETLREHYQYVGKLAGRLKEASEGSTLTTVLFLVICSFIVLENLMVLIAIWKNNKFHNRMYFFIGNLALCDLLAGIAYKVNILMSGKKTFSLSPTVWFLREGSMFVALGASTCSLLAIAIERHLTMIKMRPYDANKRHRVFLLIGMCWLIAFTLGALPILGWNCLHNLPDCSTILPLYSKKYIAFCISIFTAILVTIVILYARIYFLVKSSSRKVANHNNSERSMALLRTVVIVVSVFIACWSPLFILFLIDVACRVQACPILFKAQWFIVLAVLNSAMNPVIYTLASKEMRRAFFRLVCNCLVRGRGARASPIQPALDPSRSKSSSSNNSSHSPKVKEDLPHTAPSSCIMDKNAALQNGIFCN
Chain of Sphingosine 1-phosphate receptor 2 (O95136 whole entry): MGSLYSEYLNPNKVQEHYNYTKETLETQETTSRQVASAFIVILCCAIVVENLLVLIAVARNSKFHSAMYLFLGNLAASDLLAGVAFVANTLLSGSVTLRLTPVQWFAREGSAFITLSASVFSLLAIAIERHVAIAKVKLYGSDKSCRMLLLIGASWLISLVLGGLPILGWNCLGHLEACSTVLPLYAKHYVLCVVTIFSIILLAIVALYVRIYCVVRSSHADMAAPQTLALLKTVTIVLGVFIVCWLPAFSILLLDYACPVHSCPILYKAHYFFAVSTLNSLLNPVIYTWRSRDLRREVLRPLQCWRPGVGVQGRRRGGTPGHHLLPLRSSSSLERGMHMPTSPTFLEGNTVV
T4 sequence (Q12809 whole entry): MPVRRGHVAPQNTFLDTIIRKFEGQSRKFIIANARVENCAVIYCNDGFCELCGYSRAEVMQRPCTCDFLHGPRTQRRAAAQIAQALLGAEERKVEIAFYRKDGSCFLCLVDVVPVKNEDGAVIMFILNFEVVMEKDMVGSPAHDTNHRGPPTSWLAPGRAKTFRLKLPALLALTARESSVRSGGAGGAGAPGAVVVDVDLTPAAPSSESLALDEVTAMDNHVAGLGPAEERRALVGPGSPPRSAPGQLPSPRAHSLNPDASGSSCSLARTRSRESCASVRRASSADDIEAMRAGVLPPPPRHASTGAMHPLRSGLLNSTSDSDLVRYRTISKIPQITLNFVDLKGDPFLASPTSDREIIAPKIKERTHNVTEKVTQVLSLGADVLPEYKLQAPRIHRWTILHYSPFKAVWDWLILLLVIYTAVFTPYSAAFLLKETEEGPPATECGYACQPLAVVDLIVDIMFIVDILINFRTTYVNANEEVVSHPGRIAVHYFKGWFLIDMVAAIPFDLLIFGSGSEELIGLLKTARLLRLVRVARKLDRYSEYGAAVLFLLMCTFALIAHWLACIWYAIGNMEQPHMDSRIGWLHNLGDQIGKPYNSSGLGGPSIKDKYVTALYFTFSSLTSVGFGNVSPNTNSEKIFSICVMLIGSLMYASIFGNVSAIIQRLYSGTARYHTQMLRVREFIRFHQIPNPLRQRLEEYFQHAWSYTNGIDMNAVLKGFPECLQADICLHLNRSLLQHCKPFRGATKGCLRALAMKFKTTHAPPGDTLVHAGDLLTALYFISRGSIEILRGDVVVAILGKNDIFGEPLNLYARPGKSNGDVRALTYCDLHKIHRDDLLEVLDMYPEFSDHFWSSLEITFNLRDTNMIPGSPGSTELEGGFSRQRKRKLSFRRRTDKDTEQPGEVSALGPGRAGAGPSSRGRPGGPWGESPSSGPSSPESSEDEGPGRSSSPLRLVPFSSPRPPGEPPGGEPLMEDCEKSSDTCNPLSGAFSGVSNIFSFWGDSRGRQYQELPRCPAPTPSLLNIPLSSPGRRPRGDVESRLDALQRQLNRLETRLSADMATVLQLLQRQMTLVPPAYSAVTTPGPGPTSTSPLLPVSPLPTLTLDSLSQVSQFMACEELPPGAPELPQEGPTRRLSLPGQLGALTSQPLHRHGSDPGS
Chain of Cytochrome P450 2D6 (P10635 whole entry): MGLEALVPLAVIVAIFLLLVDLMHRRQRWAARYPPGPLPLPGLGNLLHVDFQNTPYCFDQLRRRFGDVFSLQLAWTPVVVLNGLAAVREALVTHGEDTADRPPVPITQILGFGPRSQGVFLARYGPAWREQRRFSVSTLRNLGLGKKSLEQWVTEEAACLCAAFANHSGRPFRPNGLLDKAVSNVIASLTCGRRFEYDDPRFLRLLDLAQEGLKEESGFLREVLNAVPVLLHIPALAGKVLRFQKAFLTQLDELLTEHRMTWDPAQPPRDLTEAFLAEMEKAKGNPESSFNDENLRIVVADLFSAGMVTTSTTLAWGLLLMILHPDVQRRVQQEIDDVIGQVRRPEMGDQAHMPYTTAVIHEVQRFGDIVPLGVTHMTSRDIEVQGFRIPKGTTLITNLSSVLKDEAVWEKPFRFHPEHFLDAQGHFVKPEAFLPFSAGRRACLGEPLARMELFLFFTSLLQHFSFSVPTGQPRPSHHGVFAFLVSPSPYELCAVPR
Chain of Cytochrome P450 2C9 (P11712 whole entry): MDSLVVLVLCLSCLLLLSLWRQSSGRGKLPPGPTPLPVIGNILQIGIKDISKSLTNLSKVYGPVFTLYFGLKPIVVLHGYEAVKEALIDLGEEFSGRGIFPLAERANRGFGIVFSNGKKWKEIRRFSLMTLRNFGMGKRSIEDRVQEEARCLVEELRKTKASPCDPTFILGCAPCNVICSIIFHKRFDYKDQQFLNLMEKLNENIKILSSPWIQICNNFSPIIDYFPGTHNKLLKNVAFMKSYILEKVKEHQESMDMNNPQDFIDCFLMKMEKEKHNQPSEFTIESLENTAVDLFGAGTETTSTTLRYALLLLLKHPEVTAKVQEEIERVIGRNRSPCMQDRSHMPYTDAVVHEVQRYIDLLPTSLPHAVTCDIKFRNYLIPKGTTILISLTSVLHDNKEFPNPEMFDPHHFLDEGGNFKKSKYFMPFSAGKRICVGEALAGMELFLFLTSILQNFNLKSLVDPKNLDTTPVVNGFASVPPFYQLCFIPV
Chain of Cytochrome P450 2C19 (P33261 whole entry): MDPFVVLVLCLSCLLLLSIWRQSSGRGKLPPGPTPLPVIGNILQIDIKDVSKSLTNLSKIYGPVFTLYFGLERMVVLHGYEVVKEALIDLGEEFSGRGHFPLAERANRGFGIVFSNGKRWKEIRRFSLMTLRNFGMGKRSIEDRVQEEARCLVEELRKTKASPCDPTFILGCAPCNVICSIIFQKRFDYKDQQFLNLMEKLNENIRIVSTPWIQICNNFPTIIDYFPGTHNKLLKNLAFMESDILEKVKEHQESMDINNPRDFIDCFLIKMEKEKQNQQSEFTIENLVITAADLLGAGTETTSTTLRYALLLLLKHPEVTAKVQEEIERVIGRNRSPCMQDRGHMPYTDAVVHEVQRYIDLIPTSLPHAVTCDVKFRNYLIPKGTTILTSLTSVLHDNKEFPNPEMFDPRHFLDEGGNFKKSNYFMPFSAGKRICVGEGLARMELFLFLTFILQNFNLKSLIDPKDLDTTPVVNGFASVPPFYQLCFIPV

N#Cc1cc(OC(F)(F)F)cc(-c2nc(-c3ccc4c(c3)cc3n4CCC3CC(=O)O)no2)c1 (single isomer, unassigned; enantiomer 2) [listing 1 of 2 here]
EC50 [1]: 0.08 nM | EC50 [2]: > 100000 nM | EC50 [3]: 0.1 nM | EC50 [4]: 0.52 nM | EC50 [5]: 4.8 nM | EC50 [6]: > 100000 nM | EC50 [7]: > 100000 nM | EC50 [8]: 21 nM | half-life [9]: > 1 h | half-life [10]: > 1 h | clearance [11]: 0.422 mL/min/kg | Cmax [12]: 13300 ng/mL | Vd [13]: 0.234 L/kg | half-life [14]: 4.68 h | AUC(0-t) [15]: 124 µg·h/mL | bioavailability [16]: 100% | IC50 (Cytochrome P450 3A4): > 30000 nM | IC50 (Cytochrome P450 2D6): > 30000 nM | IC50 (Cytochrome P450 2C9): > 30000 nM | IC50 (Cytochrome P450 2C19): > 30000 nM | IC50 (Cytochrome P450 1A2): > 30000 nM | IC50 [17]: > 30000 nM | IC50 [18]: > 400000 nM | Activity (Salmonella typhimurium [19]): Non-toxic | Activity (Salmonella typhimurium [20]): Non-toxic | Activity (Rattus norvegicus [21]): Non-toxic | Activity (Rattus norvegicus [22]): Non-toxic

N#Cc1cc(OC(F)(F)F)cc(-c2nc(-c3ccc4c(c3)cc3n4CCC3CC(=O)O)no2)c1 (single isomer, unassigned; enantiomer 2) [listing 2 of 2 here]
Activity (Mus musculus [23]): Active | Activity (Mus musculus [24]): Active | Activity (Mus musculus [25]): Active | Activity (Mus musculus [26]): inactive | Activity (Mus musculus [27]): Active | Activity (Mus musculus [28]): Active | Activity (Mus musculus [29]): Active | Activity (Rattus norvegicus [30]): Active

N#Cc1cc(OC(F)(F)F)cc(-c2nc(-c3ccc4[nH]c5c(c4c3)CCC5CC(=O)O)no2)c1 (stereo in doubt; 17a)
EC50 [1]: 1.73 nM | EC50 [2]: > 100000 nM | EC50 [3]: 1.4 nM | EC50 [4]: 8.3 nM | EC50 [5]: 55 nM | EC50 [6]: > 100000 nM | EC50 [7]: 239 nM | EC50 [8]: 11 nM

N#Cc1cc(OC(F)(F)F)cc(-c2nc(-c3ccc4c(c3)cc3n4CCC3CC(=O)O)no2)c1 (stereo in doubt; 23a)
EC50 [1]: 0.76 nM | EC50 [2]: > 100000 nM | EC50 [3]: 3.4 nM | EC50 [4]: 5.5 nM | EC50 [5]: 123 nM | EC50 [6]: > 100000 nM | EC50 [7]: > 100000 nM | EC50 [8]: 289 nM

CCCCCCCCc1ccc(CCC(N)(CO)CO)cc1 [FINGOLIMOD]
Activity (Mus musculus [31]): Active | Activity (Rattus norvegicus [32]): Active | Activity (Rattus norvegicus [21]): Toxic
